Source: ChEMBL document CHEMBL1649139, “A novel gene, erm(41), confers inducible macrolide resistance to clinical isolates of Mycobacterium abscessus but is absent from Mycobacterium chelonae” (2009)
Converted amounts (≈) assume the structure as drawn.

Columns and labels:
Format in all cases: functional
[1] = test system: Mycobacteroides abscessus; assay: Antimicrobial activity against Mycobacterium abscessus isolate MC1082 at day 5 preincubated with 0.1 ug/ml for 3 days by broth microdilution method
Outline: (§1)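 Clarithromycin MIC by CLSI-conforming broth microdilution. Before testing, cultures were preincubated for 3 days, either in medium alone or in clarithromycin or erythromycin (tested range 0.01–1 μg/ml). Preincubation ran for at least two generations, judged by turbidity increase. Plates were read on day 3 and on extended incubation at days 5 to 14.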

[2] = test system: Mycobacteroides abscessus; assay: Antimicrobial activity against Mycobacterium abscessus isolate MC720 at day 3 preincubated with 0.1 ug/ml erythromycin for 3 days by broth microdilution method
Outline: (§2)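 Clarithromycin MIC by broth microdilution following CLSI guidelines. Before testing, organisms were preincubated for 3 days in medium alone or in clarithromycin or erythromycin (0.01–1 μg/ml), long enough for at least two generations judged by turbidity increase. MICs were read on day 3 and again on extended incubation out to day 14.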

[3] = test system: Mycobacteroides abscessus; assay: Antimicrobial activity against Mycobacterium abscessus isolate MC1082 at day 14 preincubated with 0.1 ug/ml for 3 days by broth microdilution method; outline: as §1
[4] = test system: Mycobacteroides abscessus; assay: Antimicrobial activity against Mycobacterium abscessus isolate MC1028 at day 3 preincubated with 0.1 ug/ml for 3 days by broth microdilution method; outline: as §1
[5] = test system: Mycobacteroides abscessus; assay: Antimicrobial activity against Mycobacterium abscessus isolate MC720 at day 7 by broth microdilution method; settings: isolate MC720, 168 h
Outline: (§3)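 Clinical M. abscessus isolates were preincubated for 3 days, either in medium alone or in clarithromycin or erythromycin at 0.01 to 1 μg/ml, allowing at least two generations of growth judged by turbidity. The clarithromycin MIC was then determined by CLSI-conforming broth microdilution, with plates read on day 3 and on extended incubation (days 5 to 14).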

[6] = test system: Mycobacteroides abscessus; assay: Antimicrobial activity against Mycobacterium abscessus isolate MC724 at day 9 preincubated with 0.1 ug/ml for 3 days by broth microdilution method
Outline: (§4)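 To test inducible resistance, cultures were preincubated for 3 days in clarithromycin or erythromycin, within 0.01–1 μg/ml. The period was set so cultures passed at least two generations, judged by turbidity increase. Clarithromycin MIC was then determined by CLSI-conforming broth microdilution and read on the stated day, from day 3 up to 14.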

[7] = test system: Mycobacteroides abscessus; assay: Antimicrobial activity against Mycobacterium abscessus isolate MC723 at day 5 by broth microdilution method; settings: isolate MC723, 120 h; outline: as §2
[8] = test system: Mycobacteroides abscessus; assay: Antimicrobial activity against Mycobacterium abscessus isolate MC879 at day 7 preincubated with 0.1 ug/ml erythromycin for 3 days by broth microdilution method; outline: as §4
[9] = test system: Mycobacteroides abscessus; assay: Antimicrobial activity against Mycobacterium abscessus isolate MC723 at day 9 preincubated with 0.1 ug/ml for 3 days by broth microdilution method; outline: as §2
[10] = test system: Mycobacteroides abscessus; assay: Antimicrobial activity against Mycobacterium abscessus isolate MC723 at day 14 by broth microdilution method; settings: isolate MC723, 336 h; outline: as §2
[11] = test system: Mycobacteroides abscessus; assay: Antimicrobial activity against Mycobacterium abscessus isolate MC724 at day 14 preincubated with 0.1 ug/ml erythromycin for 3 days by broth microdilution method; outline: as §2
[12] = test system: Mycobacteroides abscessus; assay: Antimicrobial activity against Mycobacterium abscessus isolate MAB30 at day 3 preincubated with 0.1 ug/ml for 3 days by broth microdilution method; outline: as §1
[13] = test system: Mycobacteroides abscessus; assay: Antimicrobial activity against Mycobacterium abscessus isolate MC1082 at day 14 by broth microdilution method; settings: isolate MC1082, 336 h; outline: as §1
[14] = test system: Mycobacteroides abscessus; assay: Antimicrobial activity against Mycobacterium abscessus isolate MC958 at day 5 preincubated with 0.1 ug/ml for 3 days by broth microdilution method; outline: as §3
[15] = test system: Mycobacteroides abscessus; assay: Antimicrobial activity against Mycobacterium abscessus isolate MC724 at day 3 preincubated with 0.1 ug/ml erythromycin for 3 days by broth microdilution method; outline: as §4
[16] = test system: Mycobacteroides abscessus; assay: Antimicrobial activity against Mycobacterium abscessus isolate MC720 at day 5 preincubated with 0.1 ug/ml for 3 days by broth microdilution method; outline: as §3
[17] = test system: Mycolicibacterium smegmatis; assay: Antimicrobial activity against Mycobacterium smegmatis transformed with erm allele Mycobacterium abscessus isolate MC958 preincubated with 2 ug/ml erythromycin for 20 to 24 hrs by broth microdilution method
[18] = test system: Mycobacteroides abscessus; assay: Antimicrobial activity against Mycobacterium abscessus isolate MC1028 at day 5 preincubated with 0.1 ug/ml for 3 days by broth microdilution method; outline: as §1
[19] = test system: Mycobacteroides abscessus; assay: Antimicrobial activity against Mycobacterium abscessus isolate MC724 at day 3 by broth microdilution method; settings: isolate MC724, 72 h
Outline: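 Clarithromycin MIC by broth microdilution following CLSI guidelines. Organisms were preincubated […], for 3 days before the assay. This allowed at least two generations, judged by the rise in turbidity. The MIC was read at the stated day, with incubation extended from day 3 to as long as 14 days.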

[20] = test system: Mycobacteroides abscessus; assay: Antimicrobial activity against Mycobacterium abscessus isolate MC879-2 at day 14 by broth microdilution method; settings: isolate MC879-2, 336 h
[21] = test system: Mycobacteroides abscessus; assay: Antimicrobial activity against Mycobacterium abscessus isolate MC719 at day 7 by broth microdilution method; settings: isolate MC719, 168 h; outline: as §3
[22] = test system: Mycobacteroides abscessus; assay: Antimicrobial activity against Mycobacterium abscessus isolate MC723 at day 7 by broth microdilution method; settings: isolate MC723, 168 h; outline: as §3
[23] = test system: Mycobacteroides abscessus; assay: Antimicrobial activity against Mycobacterium abscessus isolate MC1448 at day 9 preincubated with 0.1 ug/ml for 3 days by broth microdilution method; outline: as §2
[24] = test system: Mycobacteroides abscessus; assay: Antimicrobial activity against Mycobacterium abscessus isolate MC724 at day 7 by broth microdilution method; settings: isolate MC724, 168 h; outline: as §3
[25] = test system: Mycobacteroides abscessus; assay: Antimicrobial activity against Mycobacterium abscessus isolate MC724 at day 5 preincubated with 0.1 ug/ml erythromycin for 3 days by broth microdilution method; outline: as §3
[26] = test system: Mycobacteroides abscessus; assay: Antimicrobial activity against Mycobacterium abscessus isolate MC879-2 at day 7 by broth microdilution method; settings: isolate MC879-2, 168 h
[27] = test system: Mycobacteroides abscessus; assay: Antimicrobial activity against Mycobacterium abscessus isolate MC1082 at day 5 preincubated with 0.1 ug/ml erythromycin for 3 days by broth microdilution method; outline: as §1
[28] = test system: Mycobacteroides abscessus; assay: Antimicrobial activity against Mycobacterium abscessus isolate MC1448 at day 7 preincubated with 0.1 ug/ml erythromycin for 3 days by broth microdilution method; outline: as §2
[29] = test system: Mycolicibacterium smegmatis; assay: Antimicrobial activity against Mycobacterium smegmatis transformed with erm allele Mycobacterium abscessus isolate MC719 preincubated with 2 ug/ml erythromycin for 20 to 24 hrs by broth microdilution method
[30] = test system: Mycobacteroides abscessus; assay: Antimicrobial activity against Mycobacterium abscessus isolate MC879-2 at day 3 by broth microdilution method; settings: isolate MC879-2, 72 h
[31] = test system: Mycobacteroides abscessus; assay: Antimicrobial activity against Mycobacterium abscessus isolate MC719 at day 3 preincubated with 0.1 ug/ml erythromycin for 3 days by broth microdilution method; outline: as §2
[32] = test system: Mycobacteroides abscessus; assay: Antimicrobial activity against Mycobacterium abscessus isolate MC720 at day 3 by broth microdilution method; settings: isolate MC720, 72 h; outline: as §2
[33] = test system: Mycobacteroides abscessus; assay: Antimicrobial activity against Mycobacterium abscessus isolate MC1448 at day 5 preincubated with 0.1 ug/ml for 3 days by broth microdilution method; outline: as §2
[34] = test system: Mycobacteroides abscessus; assay: Antimicrobial activity against Mycobacterium abscessus isolate MC723 at day 7 preincubated with 0.1 ug/ml erythromycin for 3 days by broth microdilution method; outline: as §2
[35] = test system: Mycobacteroides abscessus; assay: Antimicrobial activity against Mycobacterium abscessus isolate MC724 at day 3 preincubated with 0.1 ug/ml for 3 days by broth microdilution method; outline: as §4

CC[C@H]1OC(=O)[C@H](C)[C@@H](O[C@H]2C[C@@](C)(OC)[C@@H](O)[C@H](C)O2)[C@H](C)[C@@H](O[C@@H]2O[C@H](C)C[C@H](N(C)C)[C@H]2O)[C@](C)(OC)C[C@@H](C)C(=O)[C@H](C)[C@@H](O)[C@]1(C)O [CLARITHROMYCIN]
MIC [1]: ≤ 0.5 µg/mL | MIC [2]: ≤ 0.5 µg/mL | MIC [3]: ≤ 0.5 µg/mL | MIC [4]: ≤ 0.5 µg/mL | MIC [5]: 8 µg/mL (≈ 10.7 µM) | MIC [6]: > 32 µg/mL | MIC [7]: 1 µg/mL (≈ 1.34 µM) | MIC [8]: > 32 µg/mL | MIC [9]: > 32 µg/mL | MIC [10]: > 32 µg/mL | MIC [11]: > 32 µg/mL | MIC [12]: ≤ 0.5 µg/mL | MIC [13]: ≤ 0.5 µg/mL | MIC [14]: 4 µg/mL (≈ 5.35 µM) | MIC [15]: ≤ 0.5 µg/mL | MIC [16]: 4 µg/mL (≈ 5.35 µM) | MIC [17]: 16 µg/mL | MIC [18]: ≤ 0.5 µg/mL | MIC [19]: ≤ 0.5 µg/mL | MIC [20]: > 32 µg/mL | MIC [21]: 8 µg/mL (≈ 10.7 µM) | MIC [22]: 8 µg/mL (≈ 10.7 µM) | MIC [23]: > 32 µg/mL | MIC [24]: 8 µg/mL (≈ 10.7 µM) | MIC [25]: 4 µg/mL | MIC [26]: > 32 µg/mL | MIC [27]: ≤ 0.5 µg/mL | MIC [28]: > 32 µg/mL | MIC [29]: 16 µg/mL | MIC [30]: > 32 µg/mL | MIC [31]: ≤ 0.5 µg/mL | MIC [32]: ≤ 0.5 µg/mL | MIC [33]: > 32 µg/mL | MIC [34]: > 32 µg/mL | MIC [35]: ≤ 0.5 µg/mL
